Source: ChEMBL document CHEMBL1135464, “3-Aryl-2-quinolone derivatives: synthesis and characterization of in vitro and in vivo antitumor effects with emphasis on a new therapeutical target connected with cell migration” (J Med Chem, 2002)

What was measured:
MCF7 = experiment: Cytotoxicity against Breast cancer cell line MCF-7 using MTT colorimetric assay; format: functional, cell-based; conditions: Homo sapiens
Procedure, shortened: (§1)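 Human tumour lines from ATCC were grown at 37 °C in sealed dishes in MEM with 5% FCS. Cells were seeded at 40000 cells/mL in 96-well plates and left 24 h to plate. Each drug was then tested at six concentrations from 10^-5 to 10^-9 M. Growth was read by colorimetric MTT assay.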

A-427 = experiment: Cytotoxicity against A-427 nonsmall lung cell line using MTT colorimetric assay; format: functional, cell-based; conditions: Homo sapiens; procedure, shortened: as §1
U373 MG = experiment: Cytotoxicity against U-373 MG glioblastomas using MTT colorimetric assay; format: functional, cell-based, U-373MG ATCC; conditions: Homo sapiens; procedure, shortened: as §1
U-87 MG = experiment: Cytotoxicity against U-87 MG glioblastomas using MTT colorimetric assay; format: functional, cell-based, U-87MG ATCC; conditions: Homo sapiens; procedure, shortened: as §1
T-24 = experiment: Cytotoxicity against T24 bladder cell lines using MTT colorimetric assay; format: functional, cell-based; conditions: Homo sapiens; procedure, shortened: as §1
[1] = Evaluated in vivo for maximum tolerated dose and found to be nontoxic; format: ADME, organism-based
J82 = experiment: Cytotoxicity against J82 bladder cell lines using MTT colorimetric assay; format: functional, cell-based; conditions: Homo sapiens; procedure, shortened: as §1
HCT-15 = experiment: Cytotoxicity against HCT-15 colon cell line using MTT colorimetric assay; format: functional, cell-based; conditions: Homo sapiens; procedure, shortened: as §1
T47D = experiment: Cytotoxicity against Breast cancer cell line T-47D using MTT colorimetric assay; format: functional, cell-based; conditions: Homo sapiens; procedure, shortened: as §1
PC-3 = experiment: Cytotoxicity against prostate cell line PC-3 using MTT colorimetric assay; format: functional, cell-based; conditions: Homo sapiens; procedure, shortened: as §1
LoVo = experiment: Cytotoxicity measured on LoVo colon cell line using MTT colorimetric assay; format: functional, cell-based; conditions: Homo sapiens; procedure, shortened: as §1
A549 = experiment: Cytotoxicity against A549 nonsmall lung cell line using MTT colorimetric assay; format: functional, cell-based; conditions: Homo sapiens; procedure, shortened: as §1
A 172 = experiment: Cytotoxicity against A-172 glioblastomas using MTT colorimetric assay; format: functional, cell-based; conditions: Homo sapiens; procedure, shortened: as §1

Which IC50 (MCF7) does the source give for `COc1ccc(-c2cc3c(OC)cc(OC)cc3n(CC(=O)O)c2=O)cc1` here?
Its IC50 is over 10 µM.

What about the IC50 (A-427) of the same molecule?
Its IC50 is over 10 µM.

And the IC50 (U373 MG)?
Its IC50 is over 10 µM.

And the IC50 (U-87 MG)?
Its IC50 is over 10 µM.

And the IC50 (T-24)?
Its IC50 is over 10 µM.

What about the MTD [1] of the same molecule?
Its MTD is 160 mg/kg.

And the IC50 (J82)?
The IC50 was over 10 µM.

What about the IC50 (HCT-15) of the same molecule?
The IC50 was over 10 µM.

And the IC50 (T47D)?
The IC50 was over 10 µM.

And the IC50 (PC-3)?
Its IC50 is over 10 µM.

And the IC50 (LoVo)?
Its IC50 is over 10 µM.

What about the IC50 (A549) of the same molecule?
Its IC50 is over 10 µM.

And the IC50 (A 172)?
Its IC50 is over 10 µM.

For `COc1cc(OC)c2cc(-c3ccc(O)cc3)c(O)nc2c1`, which IC50 (MCF7) is on record?
The IC50 was over 10 µM.

And the IC50 (A-427)?
Its IC50 is over 10 µM.

And the IC50 (U373 MG)?
The IC50 was over 10 µM.

And the IC50 (U-87 MG)?
Its IC50 is over 10 µM.

And the IC50 (T-24)?
Its IC50 is over 10 µM.

And the MTD [1]?
The MTD was 160 mg/kg.

And the IC50 (J82)?
The IC50 was over 10 µM.

And the IC50 (HCT-15)?
The IC50 was over 10 µM.

And the IC50 (T47D)?
The IC50 was over 10 µM.

And the IC50 (PC-3)?
Its IC50 is over 10 µM.

What about the IC50 (LoVo) of the same molecule?
The IC50 was over 10 µM.

And the IC50 (A549)?
Its IC50 is over 10 µM.

And the IC50 (A 172)?
The IC50 was over 10 µM.

What does the source list for `Oc1ccc(-c2cc3c(O)cc(O)cc3nc2O)cc1`?
IC50 (MCF7): > 10 µM; IC50 (A-427): > 10 µM; IC50 (U373 MG): > 10 µM; IC50 (U-87 MG): > 10 µM; IC50 (T-24): > 10 µM; MTD [1]: 160 mg/kg; IC50 (J82): > 10 µM; IC50 (HCT-15): > 10 µM; IC50 (T47D): > 10 µM; IC50 (PC-3): > 10 µM; IC50 (LoVo): > 10 µM; IC50 (A549): > 10 µM; IC50 (A 172): > 10 µM

For `COc1ccc(-c2cc3c(OC)cc(OC)cc3n(C)c2=S)cc1`, which IC50 (MCF7) is on record?
The IC50 was over 10 µM.

What about the IC50 (A-427) of the same molecule?
The IC50 was over 10 µM.

And the IC50 (U373 MG)?
The IC50 was over 10 µM.

And the IC50 (U-87 MG)?
The IC50 was over 10 µM.

What about the IC50 (T-24) of the same molecule?
The IC50 was over 10 µM.

What about the MTD [1] of the same molecule?
Its MTD is 160 mg/kg.

What about the IC50 (J82) of the same molecule?
Its IC50 is over 10 µM.

And the IC50 (HCT-15)?
Its IC50 is over 10 µM.

What about the IC50 (T47D) of the same molecule?
Its IC50 is over 10 µM.

And the IC50 (PC-3)?
The IC50 was over 10 µM.

And the IC50 (LoVo)?
Its IC50 is over 10 µM.

And the IC50 (A549)?
Its IC50 is over 10 µM.

And the IC50 (A 172)?
Its IC50 is over 10 µM.

Which results are given for `COc1cc(OC)c2cc(-c3ccc(OCc4ccccc4)cc3)c(O)nc2c1`?
IC50 (MCF7): > 10 µM; IC50 (A-427): > 10 µM; IC50 (U373 MG): > 10 µM; IC50 (U-87 MG): > 10 µM; IC50 (T-24): > 10 µM; MTD [1]: 160 mg/kg; IC50 (J82): > 10 µM; IC50 (HCT-15): > 10 µM; IC50 (T47D): > 10 µM; IC50 (PC-3): > 10 µM; IC50 (LoVo): > 10 µM; IC50 (A549): > 10 µM; IC50 (A 172): > 10 µM

With `COc1ccc(-c2cc3c(OC)cc(OC)cc3nc2O)cc1` as the molecule, how does the MTD [1] read?
Its MTD is 160 mg/kg.

Which results are given for `COc1cc(OC)c2cc(-c3ccccc3)c(O)nc2c1`?
IC50 (MCF7): > 10 µM; IC50 (A-427): > 10 µM; IC50 (U373 MG): > 10 µM; IC50 (U-87 MG): > 10 µM; IC50 (T-24): > 10 µM; MTD [1]: 160 mg/kg; IC50 (J82): > 10 µM; IC50 (HCT-15): > 10 µM; IC50 (T47D): > 10 µM; IC50 (PC-3): > 10 µM; IC50 (LoVo): > 10 µM; IC50 (A549): > 10 µM; IC50 (A 172): > 10 µM

For `CCOC(=O)Cn1c(=O)c(-c2ccc(OC)cc2)cc2c(OC)cc(OC)cc21`, which IC50 (MCF7) is on record?
The IC50 was over 10 µM.

And the IC50 (A-427)?
Its IC50 is over 10 µM.

And the IC50 (U373 MG)?
Its IC50 is over 10 µM.

What about the IC50 (U-87 MG) of the same molecule?
Its IC50 is over 10 µM.

And the IC50 (T-24)?
The IC50 was over 10 µM.

And the MTD [1]?
The MTD was 160 mg/kg.

And the IC50 (J82)?
The IC50 was over 10 µM.

And the IC50 (HCT-15)?
Its IC50 is over 10 µM.

And the IC50 (T47D)?
Its IC50 is over 10 µM.

And the IC50 (PC-3)?
Its IC50 is over 10 µM.

And the IC50 (LoVo)?
Its IC50 is over 10 µM.

What about the IC50 (A549) of the same molecule?
The IC50 was over 10 µM.

And the IC50 (A 172)?
Its IC50 is over 10 µM.

Which results are given for `COc1ccc(-c2cc3c(OC)cc(OC)cc3n(CCN(C)C)c2=O)cc1`?
IC50 (MCF7): > 10 µM; IC50 (A-427): > 10 µM; IC50 (U373 MG): > 10 µM; IC50 (U-87 MG): > 10 µM; IC50 (T-24): > 10 µM; MTD [1]: 160 mg/kg; IC50 (J82): > 10 µM; IC50 (HCT-15): > 10 µM; IC50 (T47D): > 10 µM; IC50 (PC-3): > 10 µM; IC50 (LoVo): > 10 µM; IC50 (A549): > 10 µM; IC50 (A 172): > 10 µM

With `COc1ccc(-c2cc3c(OC)cc(OC)cc3n(CCCC#N)c2=O)cc1` as the molecule, how does the IC50 (MCF7) read?
Its IC50 is over 10 µM.

And the IC50 (A-427)?
The IC50 was over 10 µM.

What about the IC50 (U373 MG) of the same molecule?
The IC50 was over 10 µM.

What about the IC50 (U-87 MG) of the same molecule?
The IC50 was over 10 µM.

What about the IC50 (T-24) of the same molecule?
Its IC50 is over 10 µM.

And the MTD [1]?
The MTD was 160 mg/kg.

What about the IC50 (J82) of the same molecule?
Its IC50 is over 10 µM.

And the IC50 (HCT-15)?
The IC50 was over 10 µM.

What about the IC50 (T47D) of the same molecule?
Its IC50 is over 10 µM.

What about the IC50 (PC-3) of the same molecule?
Its IC50 is over 10 µM.

And the IC50 (LoVo)?
The IC50 was over 10 µM.

What about the IC50 (A549) of the same molecule?
Its IC50 is over 10 µM.

What about the IC50 (A 172) of the same molecule?
Its IC50 is over 10 µM.

With `COc1ccc(-c2cc3c(OC)cc(OC)cc3n(C)/c2=N\Nc2ccccc2)cc1` as the molecule, how does the IC50 (MCF7) read?
The IC50 was over 10 µM.

And the IC50 (A-427)?
Its IC50 is over 10 µM.

What about the IC50 (U373 MG) of the same molecule?
Its IC50 is over 10 µM.

What about the IC50 (U-87 MG) of the same molecule?
The IC50 was over 10 µM.

And the IC50 (T-24)?
The IC50 was over 10 µM.

What about the MTD [1] of the same molecule?
Its MTD is 160 mg/kg.

What about the IC50 (J82) of the same molecule?
Its IC50 is over 10 µM.

And the IC50 (HCT-15)?
Its IC50 is over 10 µM.

What about the IC50 (T47D) of the same molecule?
The IC50 was over 10 µM.

And the IC50 (PC-3)?
Its IC50 is over 10 µM.

What about the IC50 (LoVo) of the same molecule?
Its IC50 is over 10 µM.

And the IC50 (A549)?
Its IC50 is over 10 µM.

What about the IC50 (A 172) of the same molecule?
The IC50 was over 10 µM.

With `COc1cc(OC)c2cc(-c3ccc(O)cc3)c(=O)n(C)c2c1` as the molecule, how does the IC50 (MCF7) read?
Its IC50 is over 10 µM.

And the IC50 (A-427)?
The IC50 was over 10 µM.

What about the IC50 (U373 MG) of the same molecule?
Its IC50 is over 10 µM.

And the IC50 (U-87 MG)?
The IC50 was over 10 µM.

And the IC50 (T-24)?
The IC50 was over 10 µM.

What about the MTD [1] of the same molecule?
The MTD was 160 mg/kg.

And the IC50 (J82)?
The IC50 was over 10 µM.

What about the IC50 (HCT-15) of the same molecule?
Its IC50 is over 10 µM.

And the IC50 (T47D)?
Its IC50 is over 10 µM.

And the IC50 (PC-3)?
Its IC50 is over 10 µM.

What about the IC50 (LoVo) of the same molecule?
The IC50 was over 10 µM.

And the IC50 (A549)?
The IC50 was over 10 µM.

And the IC50 (A 172)?
Its IC50 is over 10 µM.
